Test results from ChEMBL document CHEMBL5096226, “Structure-Activity Relationship Study of Momordica Saponin II Derivatives as Vaccine Adjuvants” (J Med Chem, 2022).
The source made the active and inactive calls.

Key:
Assay type in all cases: functional, organism-based
Mus musculus [1] = assay: Immuno-adjuvant activity in BALB/c mouse assessed as increase in anti-OVA Ig2a antibody in serum at 50 ug, sc administered on day 0, 14 and 28 and measured at 4 weeks in presence of chicken egg ovalbumin by ELISA; conditions: dose 50.0 µg, time 6.0 weeks, in the assay text read “measured at 6 weeks” for “measured at 4 weeks”
Procedure, shortened: (§1)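 Female BALB/c mice (8–10 wk, six per group) immunized s.c. with OVA 20 μg ± adjuvant on days 0, 14, 28. Tail-vein serum taken before each dose and 2 wk after the last. ELISA on OVA-coated (0.1 μg/mL) plates in borate saline pH 8.2. Twofold serum dilutions in duplicate, overnight at 4 °C. HRP anti-mouse IgG/subclass applied 4 h, OPD substrate, read at 490 nm. Concentrations from reference-serum standard curves (4-parameter fit).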

Mus musculus [2] = assay: Immuno-adjuvant activity in BALB/c mouse assessed as increase in intracellular level of INFgamma in spleen CD4+ cells at 50 ug, sc administered on day 0, 14 and 28 and measured at week 6 post immunization by flow cytometry analysis; conditions: dose 50.0 µg, time 6.0 weeks
Procedure, shortened: (§2)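 Female BALB/c mice (8–10 wk, six per group) given OVA 20 μg s.c. with adjuvant on days 0, 14, 28; spleens taken at week 6. Splenocytes stained with viability dye, Fc-blocked, surface-stained 30 min. For intracellular cytokines, cells stimulated 5 h with leukocyte activation cocktail plus GolgiPlug, then fixed/permeabilized. IL-21 detected with IL-21R Fc chimera. All steps at 4 °C. Read as MFI, mean ± SEM.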

Mus musculus [3] = assay: Immuno-adjuvant activity in BALB/c mouse assessed as increase in CD19+ B cells in spleen at 50 ug, sc administered on day 0, 14 and 28 and measured at week 6 post immunization by flow cytometry analysis; conditions: dose 50.0 µg, time 6.0 weeks
Procedure, shortened: (§3)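 Female BALB/c mice (8–10 wk, six per group), OVA 20 μg s.c. plus adjuvant on days 0, 14, 28; spleens collected week 6. Single-cell splenocyte suspensions stained and analysed by flow cytometry. TFH gated PD-1+Bcl6+Foxp3−CD4+CD3+, TFR PD-1+Bcl6+Foxp3+CD4+CD3+, dark zone GC B cells CXCR4hiCD86loFas+GL-7+CD19+. Steps at 4 °C. Mean ± SEM; unpaired t tests.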

Mus musculus [4] = assay: Immuno-adjuvant activity in BALB/c mouse assessed as increase in intracellular level of INFgamma in spleen CD8+ cells at 50 ug, sc administered on day 0, 14 and 28 and measured at week 6 post immunization by flow cytometry analysis; conditions: dose 50.0 µg, time 6.0 weeks; procedure, shortened: as §2
Mus musculus [5] = assay: Immuno-adjuvant activity in BALB/c mouse Splenocyte assessed as increase in CD4+ surface expression of PD-1 at 50 ug, sc administered on day 0, 14 and 28 and measured at week 6 post immunization by flow cytometry analysis; conditions: dose 50.0 µg, time 6.0 weeks; procedure, shortened: as §2
Mus musculus [6] = assay: Immuno-adjuvant activity in BALB/c mouse assessed as increase in anti-OVA IgG antibody in serum at 50 ug, sc administered on day 0, 14 and 28 and measured at 4 and 6 weeks in presence of chicken egg ovalbumin by ELISA; conditions: dose 50.0 µg, time 4-6 weeks; procedure, shortened: as §1
Mus musculus [7] = assay: Immuno-adjuvant activity in BALB/c mouse assessed as increase in anti-OVA IgG2a antibody in serum at 50 ug, sc administered on day 0, 14 and 28 and measured at 2 weeks in presence of chicken egg ovalbumin by ELISA; conditions: dose 50.0 µg, time 6.0 weeks, in the assay text read “measured at 6 weeks” for “measured at 2 weeks”; procedure, shortened: as §1
Mus musculus [8] = assay: Immuno-adjuvant activity in BALB/c mouse assessed as increase in ratio of TFH to TFR cells at 50 ug, sc administered on day 0, 14 and 28 and measured at week 6 post immunization by flow cytometry analysis; conditions: dose 50.0 µg, time 6.0 weeks; procedure, shortened: as §3

Measured: Activity

COc1cccc(COC(=O)CCCCCCCCCCNC(=O)[C@H]2O[C@@H](O[C@H]3CC[C@]4(C)[C@H]5CC=C6[C@@H]7CC(C)(C)CC[C@]7(C(=O)O[C@@H]7O[C@H](C)[C@H](O)[C@H](O)[C@H]7O[C@@H]7O[C@@H](C)[C@H](O[C@@H]8OC[C@@H](O)[C@H](O)[C@H]8O)[C@@H](O[C@@H]8O[C@H](CO)[C@@H](O)[C@H](O[C@@H]9OC[C@@H](O)[C@H](O)[C@H]9O)[C@H]8O)[C@H]7O)[C@H](O)C[C@@]6(C)[C@]5(C)CC[C@H]4[C@]3(C)C=O)[C@H](O[C@@H]3O[C@H](CO)[C@H](O)[C@H](O)[C@H]3O)[C@@H](O[C@@H]3O[C@@H](C)[C@H](O)[C@@H](O)[C@H]3O)[C@@H]2O)c1
active: Mus musculus [1] | Mus musculus [2] | Mus musculus [3] | Mus musculus [4] | Mus musculus [5]

C[C@@H]1O[C@@H](O[C@H]2[C@H](O)[C@@H](C(=O)NCCCCCCCCCCCOC(=O)c3ccccc3)O[C@@H](O[C@H]3CC[C@]4(C)[C@H]5CC=C6[C@@H]7CC(C)(C)CC[C@]7(C(=O)O[C@@H]7O[C@H](C)[C@H](O)[C@H](O)[C@H]7O[C@@H]7O[C@@H](C)[C@H](O[C@@H]8OC[C@@H](O)[C@H](O)[C@H]8O)[C@@H](O[C@@H]8O[C@H](CO)[C@@H](O)[C@H](O[C@@H]9OC[C@@H](O)[C@H](O)[C@H]9O)[C@H]8O)[C@H]7O)[C@H](O)C[C@@]6(C)[C@]5(C)CC[C@H]4[C@]3(C)C=O)[C@@H]2O[C@@H]2O[C@H](CO)[C@H](O)[C@H](O)[C@H]2O)[C@H](O)[C@H](O)[C@H]1O
active: Mus musculus [6] | Mus musculus [7]

C[C@@H]1O[C@@H](O[C@H]2[C@H](O)[C@@H](C(=O)NCCCCCCCCCCNC(=O)c3ccccc3)O[C@@H](O[C@H]3CC[C@]4(C)[C@H]5CC=C6[C@@H]7CC(C)(C)CC[C@]7(C(=O)O[C@@H]7O[C@H](C)[C@H](O)[C@H](O)[C@H]7O[C@@H]7O[C@@H](C)[C@H](O[C@@H]8OC[C@@H](O)[C@H](O)[C@H]8O)[C@@H](O[C@@H]8O[C@H](CO)[C@@H](O)[C@H](O[C@@H]9OC[C@@H](O)[C@H](O)[C@H]9O)[C@H]8O)[C@H]7O)[C@H](O)C[C@@]6(C)[C@]5(C)CC[C@H]4[C@]3(C)C=O)[C@@H]2O[C@@H]2O[C@H](CO)[C@H](O)[C@H](O)[C@H]2O)[C@H](O)[C@H](O)[C@H]1O
active: Mus musculus [7]

C[C@@H]1O[C@@H](O[C@H]2[C@H](O)[C@@H](C(=O)NCCCCCCCCCCC(=O)OCc3ccc(F)cc3)O[C@@H](O[C@H]3CC[C@]4(C)[C@H]5CC=C6[C@@H]7CC(C)(C)CC[C@]7(C(=O)O[C@@H]7O[C@H](C)[C@H](O)[C@H](O)[C@H]7O[C@@H]7O[C@@H](C)[C@H](O[C@@H]8OC[C@@H](O)[C@H](O)[C@H]8O)[C@@H](O[C@@H]8O[C@H](CO)[C@@H](O)[C@H](O[C@@H]9OC[C@@H](O)[C@H](O)[C@H]9O)[C@H]8O)[C@H]7O)[C@H](O)C[C@@]6(C)[C@]5(C)CC[C@H]4[C@]3(C)C=O)[C@@H]2O[C@@H]2O[C@H](CO)[C@H](O)[C@H](O)[C@H]2O)[C@H](O)[C@H](O)[C@H]1O
active: Mus musculus [1] | Mus musculus [3] | Mus musculus [8] | Mus musculus [4] | Mus musculus [5]

C[C@@H]1O[C@@H](O[C@H]2[C@H](O)[C@@H](C(=O)NCCCCCCCCCCC(=O)OCc3cccc(Oc4ccccc4)c3)O[C@@H](O[C@H]3CC[C@]4(C)[C@H]5CC=C6[C@@H]7CC(C)(C)CC[C@]7(C(=O)O[C@@H]7O[C@H](C)[C@H](O)[C@H](O)[C@H]7O[C@@H]7O[C@@H](C)[C@H](O[C@@H]8OC[C@@H](O)[C@H](O)[C@H]8O)[C@@H](O[C@@H]8O[C@H](CO)[C@@H](O)[C@H](O[C@@H]9OC[C@@H](O)[C@H](O)[C@H]9O)[C@H]8O)[C@H]7O)[C@H](O)C[C@@]6(C)[C@]5(C)CC[C@H]4[C@]3(C)C=O)[C@@H]2O[C@@H]2O[C@H](CO)[C@H](O)[C@H](O)[C@H]2O)[C@H](O)[C@H](O)[C@H]1O
active: Mus musculus [1] | Mus musculus [5]

COc1cc(COC(=O)CCCCCCCCCCNC(=O)[C@H]2O[C@@H](O[C@H]3CC[C@]4(C)[C@H]5CC=C6[C@@H]7CC(C)(C)CC[C@]7(C(=O)O[C@@H]7O[C@H](C)[C@H](O)[C@H](O)[C@H]7O[C@@H]7O[C@@H](C)[C@H](O[C@@H]8OC[C@@H](O)[C@H](O)[C@H]8O)[C@@H](O[C@@H]8O[C@H](CO)[C@@H](O)[C@H](O[C@@H]9OC[C@@H](O)[C@H](O)[C@H]9O)[C@H]8O)[C@H]7O)[C@H](O)C[C@@]6(C)[C@]5(C)CC[C@H]4[C@]3(C)C=O)[C@H](O[C@@H]3O[C@H](CO)[C@H](O)[C@H](O)[C@H]3O)[C@@H](O[C@@H]3O[C@@H](C)[C@H](O)[C@@H](O)[C@H]3O)[C@@H]2O)cc(OC)c1
active: Mus musculus [1]

C[C@@H]1O[C@@H](O[C@H]2[C@H](O)[C@@H](C(=O)NCCCCCCCCCCCOCc3ccccc3)O[C@@H](O[C@H]3CC[C@]4(C)[C@H]5CC=C6[C@@H]7CC(C)(C)CC[C@]7(C(=O)O[C@@H]7O[C@H](C)[C@H](O)[C@H](O)[C@H]7O[C@@H]7O[C@@H](C)[C@H](O[C@@H]8OC[C@@H](O)[C@H](O)[C@H]8O)[C@@H](O[C@@H]8O[C@H](CO)[C@@H](O)[C@H](O[C@@H]9OC[C@@H](O)[C@H](O)[C@H]9O)[C@H]8O)[C@H]7O)[C@H](O)C[C@@]6(C)[C@]5(C)CC[C@H]4[C@]3(C)C=O)[C@@H]2O[C@@H]2O[C@H](CO)[C@H](O)[C@H](O)[C@H]2O)[C@H](O)[C@H](O)[C@H]1O
active: Mus musculus [6] | Mus musculus [7]

C[C@@H]1O[C@@H](O[C@H]2[C@H](O)[C@@H](C(=O)NCCCCCCCCCCC(=O)OCc3cccc([N+](=O)[O-])c3)O[C@@H](O[C@H]3CC[C@]4(C)[C@H]5CC=C6[C@@H]7CC(C)(C)CC[C@]7(C(=O)O[C@@H]7O[C@H](C)[C@H](O)[C@H](O)[C@H]7O[C@@H]7O[C@@H](C)[C@H](O[C@@H]8OC[C@@H](O)[C@H](O)[C@H]8O)[C@@H](O[C@@H]8O[C@H](CO)[C@@H](O)[C@H](O[C@@H]9OC[C@@H](O)[C@H](O)[C@H]9O)[C@H]8O)[C@H]7O)[C@H](O)C[C@@]6(C)[C@]5(C)CC[C@H]4[C@]3(C)C=O)[C@@H]2O[C@@H]2O[C@H](CO)[C@H](O)[C@H](O)[C@H]2O)[C@H](O)[C@H](O)[C@H]1O
not listed: Mus musculus [6] | Mus musculus [7]
active: all other assays above
